Active and inactive are the calls of the source.
Columns and labels:
[1] = tested on: Mus musculus; test: Anticonvulsant activity in albino mouse assessed as protection against subcutaneous pentetrazole-induced seizures at 30 mg/kg, ip after 0.5 hrs; type: functional, organism-based; design: dose 30 mg/kg
Outline: (§1)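 Male albino mice (Carworth Farms No. 1) received compound ip in 0.5% methylcellulose, then pentetrazole 85 mg/kg sc in 0.9% NaCl at 0.5 or 4 h. Mice were watched for at least 30 min. Protection meant no threshold seizure, defined as a single clonic spasm lasting at least 5 s. Scored as protected/tested.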

[2] = species on record: Mus musculus; test: Protective index, ratio TD50 for albino mouse to ED50 for albino mouse by maximal electroshock-induced seizure test after 1 hr; type: functional
Outline: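 Protective index was calculated as mouse ip TD50 (rotorod) divided by mouse ip MES ED50, both obtained by quantitative dose-response testing at the stated post-dose time.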

[3] = tested on: Mus musculus; test: Neurotoxicity in albino mouse assessed as minimal motor impairment at 30 mg/kg, ip after 4 hrs by rotorod test; type: toxicity, organism-based; design: dose 30 mg/kg, route intraperitoneal; settings: in vivo
Outline: (§2)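 Male albino mice (Carworth Farms No. 1) were dosed ip with suspensions in 0.5% methylcellulose and put on a 1 in. knurled rod rotating at 6 rpm at set times after dosing. Neurotoxicity meant failure to stay on the rod for at least 1 min in each of three trials. Scored as impaired/tested.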

[4] = tested on: Mus musculus; test: Anticonvulsant activity in albino mouse assessed as protection against maximal electroshock-induced seizures at 3 mg/kg, ip after 0.5 hrs; type: functional, organism-based; design: dose 3 mg/kg
Outline: (§3)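 Male albino mice (Carworth Farms No. 1) were given the compound ip as a suspension in 0.5% methylcellulose at 3–300 mg/kg. MES testing was at 0.5 and 4 h, sometimes also at 0.25 and 1 h. Current was 60 Hz, 50 mA, 0.2 s via corneal electrodes, with saline eye drops. Protection meant no hindlimb tonic extension, scored as protected/tested.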

[5] = tested on: Mus musculus; test: Anticonvulsant activity in albino mouse assessed as protection against subcutaneous pentetrazole-induced seizures at 100 mg/kg, ip after 0.5 hrs; type: functional, organism-based; design: dose 100 mg/kg; outline: as §1
[6] = tested on: Mus musculus; test: Anticonvulsant activity in albino mouse assessed as protection against maximal electroshock-induced seizures at 30 mg/kg, ip after 4 hrs; type: functional, organism-based; design: dose 30 mg/kg; outline: as §3
[7] = tested on: Rattus norvegicus; test: Neurotoxicity in Sprague-Dawley rat assessed as minimal motor impairment at 30 mg/kg, po after 0.25 hrs by rotorod test; settings: in vivo
[8] = tested on: Mus musculus; test: Anticonvulsant activity in albino mouse assessed as protection against subcutaneous pentetrazole-induced seizures at 30 mg/kg, ip after 4 hrs; type: functional, organism-based; design: dose 30 mg/kg; outline: as §1
[9] = tested on: Mus musculus; test: Anticonvulsant activity in albino mouse assessed as protection against subcutaneous pentetrazole-induced seizures at 100 mg/kg, ip after 4 hrs; type: functional, organism-based; design: dose 100 mg/kg; outline: as §1
[10] = tested on: Rattus norvegicus; test: Neurotoxicity in Sprague-Dawley rat assessed as minimal motor impairment at 30 mg/kg, po after 1 hr by rotorod test; settings: in vivo
[11] = tested on: Mus musculus; test: Anticonvulsant activity in albino mouse assessed as protection against subcutaneous pentetrazole-induced seizures at 300 mg/kg, ip after 0.5 hrs; type: functional, organism-based; design: dose 300 mg/kg; outline: as §1
[12] = tested on: Mus musculus; test: Anticonvulsant activity in albino mouse assessed as protection against subcutaneous pentetrazole-induced seizures at 300 mg/kg, ip after 4 hrs; type: functional, organism-based; design: dose 300 mg/kg; outline: as §1
[13] = tested on: Mus musculus; test: Neurotoxicity in albino mouse assessed as minimal motor impairment at 10 mg/kg, ip after 0.5 hrs by rotorod test; type: toxicity, organism-based; design: dose 10 mg/kg, route intraperitoneal; settings: in vivo; outline: as §2
[14] = tested on: Mus musculus; test: Anticonvulsant activity in ip dosed albino mouse assessed as protection against maximal electroshock-induced seizures after 1 hr; type: functional
Outline: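 ED50, with 95% confidence intervals, was the ip dose protecting 50% of mice in the MES test. It was measured at the stated post-dose time in male albino mice given suspensions in 0.5% methylcellulose. MES used 60 Hz, 50 mA, 0.2 s corneal stimulation, and the endpoint was abolition of hindlimb tonic extension.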

[15] = tested on: Mus musculus; test: Anticonvulsant activity in albino mouse assessed as protection against maximal electroshock-induced seizures at 100 mg/kg, ip after 0.5 hrs; type: functional, organism-based; design: dose 100 mg/kg; outline: as §3
[16] = tested on: Mus musculus; test: Neurotoxicity in albino mouse assessed as minimal motor impairment at 100 mg/kg, ip after 4 hrs by rotorod test; type: toxicity, organism-based; design: dose 100 mg/kg, route intraperitoneal; settings: in vivo; outline: as §2
[17] = tested on: Mus musculus; test: Anticonvulsant activity in ip dosed albino mouse assessed as protection against subcutaneous pentetrazole-induced seizures after 1 hr; type: functional
[18] = tested on: Mus musculus; test: Neurotoxicity in albino mouse assessed as minimal motor impairment at 3 mg/kg, ip after 0.5 hrs by rotorod test; type: toxicity, organism-based; design: dose 3 mg/kg, route intraperitoneal; settings: in vivo; outline: as §2
[19] = tested on: Rattus norvegicus; test: Neurotoxicity in Sprague-Dawley rat assessed as minimal motor impairment at 30 mg/kg, po after 2 hrs by rotorod test; settings: in vivo
[20] = tested on: Mus musculus; test: Neurotoxicity in albino mouse assessed as minimal motor impairment at 300 mg/kg, ip after 4 hrs by rotorod test; type: toxicity, organism-based; design: dose 300 mg/kg, route intraperitoneal; settings: in vivo; outline: as §2
[21] = tested on: Rattus norvegicus; test: Neurotoxicity in Sprague-Dawley rat assessed as minimal motor impairment at 30 mg/kg, po after 0.5 hrs by rotorod test; settings: in vivo
[22] = tested on: Mus musculus; test: Neurotoxicity in albino mouse assessed as minimal motor impairment at 30 mg/kg, ip after 0.5 hrs by rotorod test; type: toxicity, organism-based; design: dose 30 mg/kg, route intraperitoneal; settings: in vivo; outline: as §2
[23] = tested on: Rattus norvegicus; test: Neurotoxicity in Sprague-Dawley rat assessed as minimal motor impairment at 30 mg/kg, po after 4 hrs by rotorod test; settings: in vivo
[24] = tested on: Mus musculus; test: Anticonvulsant activity in albino mouse assessed as protection against maximal electroshock-induced seizures at 100 mg/kg, ip after 4 hrs; type: functional, organism-based; design: dose 100 mg/kg; outline: as §3
[25] = Neurotoxicity in ip dosed albino mouse assessed as minimal motor impairment after 0.25 hrs by rotorod test; type: toxicity, organism-based; settings: in vivo
Outline: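 TD50, with 95% confidence intervals, was the ip dose causing neurotoxicity in 50% of male albino mice. Deficit was judged on the rotorod: a 1 in. knurled rod at 6 rpm, where failure to hold on for 1 min in each of three trials counted as deficit. Read at the stated time after dosing.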

[26] = tested on: Mus musculus; test: Anticonvulsant activity in albino mouse assessed as protection against maximal electroshock-induced seizures at 300 mg/kg, ip after 4 hrs; type: functional, organism-based; design: dose 300 mg/kg; outline: as §3
[27] = tested on: Mus musculus; test: Anticonvulsant activity in albino mouse assessed as protection against maximal electroshock-induced seizures at 300 mg/kg, ip after 0.5 hrs; type: functional, organism-based; design: dose 300 mg/kg; outline: as §3
[28] = tested on: Mus musculus; test: Anticonvulsant activity in albino mouse assessed as protection against maximal electroshock-induced seizures at 30 mg/kg, ip after 0.5 hrs; type: functional, organism-based; design: dose 30 mg/kg; outline: as §3

Question: For `CC[C@@H](CO)NCc1ccc2oc3cc(OC)ccc3c(=O)c2c1`, which Activity [1] is on record?
Answer: Its Activity is “inactive”.

Question: What about the “Ratio TD50/ED50” value [2] of the same compound?
Answer: Its value is over 8.41.

Question: And the Activity [3]?
Answer: Its Activity is “Non-toxic”.

Question: What about the Activity [4] of the same compound?
Answer: The Activity was “inactive”.

Question: What about the Activity [5] of the same compound?
Answer: The Activity was “inactive”.

Question: And the Activity [6]?
Answer: Its Activity is “inactive”.

Question: And the Activity [7]?
Answer: Its Activity is “Non-toxic”.

Question: What about the Activity [8] of the same compound?
Answer: Its Activity is “inactive”.

Question: And the Activity [9]?
Answer: The Activity was “inactive”.

Question: What about the Activity [10] of the same compound?
Answer: The Activity was “Non-toxic”.

Question: What about the Activity [11] of the same compound?
Answer: Its Activity is “inactive”.

Question: What about the Activity [12] of the same compound?
Answer: The Activity was “inactive”.

Question: And the Activity [13]?
Answer: The Activity was “Non-toxic”.

Question: And the ED50 [14]?
Answer: The ED50 was 47.6 mg/kg.

Question: What about the Activity [15] of the same compound?
Answer: Its Activity is “Active”.

Question: What about the Activity [16] of the same compound?
Answer: The Activity was “Non-toxic”.

Question: And the ED50 [17]?
Answer: Its ED50 is over 200 mg/kg.

Question: And the Activity [18]?
Answer: Its Activity is “Non-toxic”.

Question: And the Activity [19]?
Answer: Its Activity is “Non-toxic”.

Question: What about the Activity [20] of the same compound?
Answer: The Activity was “Toxic”.

Question: And the Activity [21]?
Answer: The Activity was “Non-toxic”.

Question: What about the Activity [22] of the same compound?
Answer: Its Activity is “Non-toxic”.

Question: And the Activity [23]?
Answer: Its Activity is “Non-toxic”.

Question: What about the Activity [24] of the same compound?
Answer: Its Activity is “Active”.

Question: And the TD50 at 0.25 h [25]?
Answer: The TD50 at 0.25 h was over 400 mg/kg.

Question: And the Activity [26]?
Answer: Its Activity is “Active”.

Question: And the Activity [27]?
Answer: The Activity was “Active”.

Question: What about the Activity [28] of the same compound?
Answer: The Activity was “Active”.

Reference: ChEMBL document CHEMBL2331168, “Anticonvulsant evaluation of aminoalkanol derivatives of 2- and 4-methylxanthone” (Bioorg Med Chem, 2013)
